By apparent Kd is commonly meant a dissociation constant that holds for the conditions of the assay.

The source of these data is the EternaBench riboswitch data.

The data set relates to MS2 coat protein. Put plainly: apparent Kd, MS2 coat protein; higher = weaker binding; RNA-MaP array; FMN 200 µM where present. The procedure, abridged: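 Stalled E. coli RNA polymerase transcribed the designs on Illumina sequencing-chip clusters. SNAP-549-labelled MS2 coat protein was titrated from 0.7 or 1.5 nM, doubling to 3 µM, without and then with constant ligand, in 100 mM Tris-HCl pH 7.5, 80 mM KCl, 4 mM MgCl2, BSA, DTT, yeast tRNA and Tween-20. Per-cluster binding curves were fitted to green signal normalised to red-channel RNA signal and control-cluster median Fmax. The apparent Kd is the median of the filtered fits.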

Where [1] appears, read: designed as: OFF switch for flavin mononucleotide, no ligand.
The mark [2] stands for this setting: ligand present: flavin mononucleotide, designed as: OFF switch for flavin mononucleotide.
[3] abbreviates: designed as: ON switch for flavin mononucleotide, no ligand.
The mark [4] stands for this setting: ligand present: flavin mononucleotide, designed as: ON switch for flavin mononucleotide.

For the sequence “UUACAGCAAGGAUAUACGGGCUGUGCUUUUCAUUUCUUACAACAUGAGGAUCACCCAUGUAGAAGGUGCAACUU”, the “apparent Kd” value under setting [1] is 0.0348 µM and the “apparent Kd” value under setting [2] is 0.0633 µM.

For the sequence “AAUAUGUUGCAGAAGGCCAUGUUGUGGUAGUACCUCAUGACAUGAGGAUCACCCAUGUCUGUGAUGGAGGAUAUGCAAUAUAUU”, the “apparent Kd” value by setting is: under setting [1], 0.00887 µM; under setting [2], 0.0148 µM.

On to “GCUAUCAAUGUCAGGAUAUUUAUUUGGGCUUAAUUGAAGAAGGGACAUGAGGAUCACCCAUGUGGCGCAGAGUU”, for which the “apparent Kd” value by setting is: under setting [1], 0.0369 µM; under setting [2], 0.202 µM.

Turning to “ACGGCAGUCAGAGGAUAUGGUUACAUGAGGAUCACCCAUGUCAAGGGUCUAAUUAAGUAUAACUACUAGAAGGCUGAAGGCCUA”, the “apparent Kd” value is 0.154 µM under setting [1] and 0.113 µM under setting [2].

Regarding “UGAAAUCAUGUAGGAUAUGCAUGGCGAAGCUACGCAGAAGGACAUGAGGAUCACCCAUGUUCUAGCUACCGAGUUCGGUGGCAA”, the “apparent Kd” value is 0.0213 µM under setting [1] and 0.127 µM under setting [2].

With “UGUUGUAUUACAGGAUAUCUAUUAGUUUUUUUUAGAGAAGGGUAUUCACAUGAGGAUCACCCAUGUAUAUACGAGGAAGUUGUG”, the “apparent Kd” value is, setting by setting: under setting [3], 0.0502 µM; under setting [4], 0.0517 µM.

As for “AGACAGUGAGGAUAUGCAGUCGGUGUCACCUGAUGAGAAGAACAUGAGGAUCACCCAUGUAGAAGGCACAGGAA”, the “apparent Kd” value came out at 0.039 µM under setting [1] and 0.229 µM under setting [2].

As for “UUGUGGGAGACAGGAUAUGUACGGAAGGUCCACGUACAUGAGGAUCACCCAUGUCCAGGCUUCAGACAGAAGGGUCACCAGGUG”, the “apparent Kd” value was found to be 0.595 µM under setting [3] and 0.0454 µM under setting [4].

With “GGUCGUAAGGAGAAGGGCUACUGGUUGAAACCUGCGGCCUCUGGAACAUGAGGAUCACCCAUGUAGCAGGAUAUCCUUGCGUGA”, the “apparent Kd” value under setting [1] worked out at 0.188 µM and the “apparent Kd” value under setting [2] was 0.0453 µM.

Turning to “GCGUGGUGUCUAGGAUAUGCCGUGCAACGAGGAGCAGAAGGAGACAUGAGGAUCACCCAUGUAAGCUUAGCCGCUCACAGAGGG”, the “apparent Kd” value is, setting by setting: under setting [1], 0.0268 µM; under setting [2], 0.0737 µM.

“AUUCCUUGUGUUAGGAUAUGUCACUACCGUAUGCGACAGAAGGAACAUGAGGAUCACCCAUGUGAGUUAGCCGA”: the “apparent Kd” value was 0.0875 µM under setting [1] and 0.0241 µM under setting [2].

“AAAAAACAUGAGGAUCACCCAUGUGAGGAUAUGACGUAAAUAAAGAAAGAAGAAAUCGUCAGAAGGCACACCUA”: the “apparent Kd” value is 0.0527 µM under setting [1] and 0.0793 µM under setting [2].

Take “UAAGCGCAGGAGAAGGGCACUGGACGCUCGCUACAUGAGGAUCACCCAUGUGCAGGAUAUCCGGCGCCGCCCGCAAACUCGGCG”: the “apparent Kd” value by setting is: under setting [1], 0.00514 µM; under setting [2], 0.0133 µM.

As to “UAUAUAUAGUAAGGAUAUGUAUAUAUUGUAUAAACAGAAGGUACUGACAUGAGGAUCACCCAUGUUUUAGUGUGGGCAUGUAGA”, the “apparent Kd” value under setting [1] turned out to be 0.0765 µM and the “apparent Kd” value under setting [2] was found to be 0.121 µM.

For “UUAUACGUUGAGGAUAUGUCAUUUAGUAUAGUUACAGAAGGCGAUACAUGAGGAUCACCCAUGUUUAUGGGCAU”, the “apparent Kd” value turned out to be 0.239 µM under setting [1] and 0.164 µM under setting [2].

In the case of “GCACAUGAUACAGGAUAUGUAUUGGUAUUUAUAUACAGUUAUAUAAUAUUUACAGAAGGGUAUACAUGAGGAUCACCCAUGUGC”, the “apparent Kd” value under setting [1] worked out at 0.0813 µM and the “apparent Kd” value under setting [2] came out at 0.0417 µM.

Regarding “CGGUGCUGAGGAUAUACAUGAGGAUCACCCAUGUGUGCCAGCUAGCUGACUGGCACUUGUAGAAGGCAGUACUG”, the “apparent Kd” value under setting [1] came out at 0.0127 µM and the “apparent Kd” value under setting [2] was found to be 0.0243 µM.

“GCAGGAUAAGUCAGGAUAUACCUAUGGAUACAUAGGUAGAAGGGACAUGAGGAUCACCCAUGUGACUCGCCUGC”: the “apparent Kd” value reads like this: under setting [1], 0.0295 µM; under setting [2], 0.1 µM.

“ACAGCGGAGGCAGGAUAUCGCACAUGAGGAUCACCCAUGUGGUUAUUUACGGGUUGGUGGUCACGCGAGAAGGGCCAACCAUAA”: the “apparent Kd” value reads like this: under setting [1], 0.059 µM; under setting [2], 0.0317 µM.

Take “GUUAAUUUCGAAGGAUAUGGAUACAUGAGGAUCACCCAUGUAUAAAAUGAGAUCUAUUAUAUGAUCCAGAAGGUCGUUUUUUAU”: the “apparent Kd” value runs as follows: under setting [1], 0.0365 µM; under setting [2], 0.0696 µM.

On to “AUAUUAUUGAUCCAUUUUUUCAACAUGAGGAUCACCCAUGUGCAGGAUAUCGUGAUUAUUAUCAACGAGAAGGGCAAAUUCAUU”, for which the “apparent Kd” value by setting is: under setting [1], 0.0765 µM; under setting [2], 0.234 µM.

Consider “CCGGAAGUACAGGAUAUAGGAGUCGAUAGACUCCUAGAAGGGUAUACAUGAGGAUCACCCAUGUGUCCUACCGG”, for which the “apparent Kd” value was 0.0296 µM under setting [1] and 0.0334 µM under setting [2].

Consider “GUUCUGCCUCCUGCCGGAACAUGAGGAUCACCCAUGUUGCCUGAGGAUAUCCUAUGGCGUCCACAGGAGAAGGCAGGCAGCAUA”, for which the “apparent Kd” value is 0.0186 µM under setting [1] and 0.0196 µM under setting [2].

Turning to “UGUCGGAGCAGAGGAUAUCACAUGAGGAUCACCCAUGUAUGAACCAAUAGCUGGAAACAGCAAUGUAAGAAGGCUGCUCCGACA”, the “apparent Kd” value worked out at 0.00564 µM under setting [1] and 0.00962 µM under setting [2].
